Compound activity (PubChem BioAssay)
SR-BI HDL uptake = blocks mouse SR-BI lipid uptake from DiI-HDL | ldlA[mSR-BI] CHO cells, DiI-HDL uptake fluorescence, 3 h | inhibition, % at 12.5 µM | 320,000 compounds, 0.96% hits | AID 488896;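 active means mean replicate inhibition of at least 70% and a set share of replicates each scoring 70 or more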;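 further: 0% = median of neutral control wells and 100% = median of positive control wells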
Target sequence (Q61009 whole entry, looked up): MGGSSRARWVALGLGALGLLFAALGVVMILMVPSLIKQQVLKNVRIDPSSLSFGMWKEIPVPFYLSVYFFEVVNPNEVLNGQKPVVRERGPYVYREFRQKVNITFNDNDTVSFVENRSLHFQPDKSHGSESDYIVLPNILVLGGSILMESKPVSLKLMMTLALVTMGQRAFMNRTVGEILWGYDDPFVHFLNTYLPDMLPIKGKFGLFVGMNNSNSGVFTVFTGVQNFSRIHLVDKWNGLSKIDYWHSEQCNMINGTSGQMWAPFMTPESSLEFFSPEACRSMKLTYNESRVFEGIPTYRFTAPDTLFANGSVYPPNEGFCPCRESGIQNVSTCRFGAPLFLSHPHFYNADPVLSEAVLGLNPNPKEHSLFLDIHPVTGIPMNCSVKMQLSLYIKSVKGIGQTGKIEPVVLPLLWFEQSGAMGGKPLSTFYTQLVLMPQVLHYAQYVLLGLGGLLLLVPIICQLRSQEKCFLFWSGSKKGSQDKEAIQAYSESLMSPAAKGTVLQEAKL
MITF act = activators of MITF-driven TRPM1 promoter activity in SK-MEL-5 cells; activation, % at 12.5 µM; 300,000 compounds, 0.75% hits; SK-MEL-5 TRPM1-promoter luciferase, 24 h; % of positive control, neutral wells = 0; AID 588334;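 active means mean activation of at least 80% with every replicate also reaching 80%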;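 further: 0% = neutral control wells and 100% = parthenolide positive control wells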
Wnt bcat act = activates Wnt/beta-catenin signaling in a reporter cell assay | activator, plate reader | activation, % at 9.35 µM | 300,000 compounds, 1.2% hits | AID 743398; in the data active means activation above about 30%, passing the limit was not always enough;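 further: 0% = neutral control wells and 100% = positive control wells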
HSF1 activator = increases HSF-1 driven luciferase reporter signal; AID 504408; 300,000 compounds, 1.7% hits; NIH3T3-HGL HSF-1 luciferase reporter, MG132, 8 h; 100% = twice DMSO control signal; activation, % at 9 µM;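 active means mean replicate activation of at least 50% with a set share of replicates each reaching 50%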;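 further: 0% = median of the neutral control wells and 100% = twice that signal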
SR-BI uptake up = enhances SR-BI lipid uptake from DiI-HDL; AID 504775; 320,000 compounds, 0.096% hits; CHO ldlA[mSR-BI] cells, DiI-HDL uptake fluorescence, 3 h; 100 = double the neutral-control signal; activation, % at 12.5 µM;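 active means mean replicate activation of at least 60% and every replicate at or above 60%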;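 further: 0% = median plate neutral-control signal and 100% = twice that signal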
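Test system: SR-BI-overexpressing, LDLR-lacking CHO cells. Measured by: DiI fluorescence, bottom read. Medium: Ham's F12 with 0.5% BSA, HEPES 25 mM, pH 7.4. Timing: 3 h uptake period with compound, 37 °C.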
* marks the source's active call; other numbers are inactive results; ? = inconclusive; · = no result given. Only some compounds are listed: those with a hit (about 3.6% of all), similar ones and a draw of the others.

SMILES	SR-BI HDL uptake	MITF act	Wnt bcat act	HSF1 activator	SR-BI uptake up
COCCNC(=O)c1ccc(N2CC3CC(C2)c2cccc(=O)n2C3)c(NC(=O)c2ccc(C(C)(C)C)cc2)c1 (configuration not stated)	·	·	-0.7	·	·
O=C(Nc1ccc(N2CCOCC2)cc1)c1cccc(S(=O)(=O)N2CCCCC2)c1	80.5*	5.5	·	2.8	-80.5
O=C(c1ccccc1)N1N=C(c2ccccc2)CC1c1ccccc1[N+](=O)[O-] (configuration not stated)	11.1	-4.9	·	17.8	-11.1
Clc1ccccc1CSc1nnc(-c2ccccn2)n1Cc1ccco1	0.3	·	·	119.6*	-0.3
COc1ccc(-c2nc3c4ccccc4[nH]c(=O)n3n2)cc1	-2.4	·	59.3*	36.3	2.4
Cc1ccc(NC(=S)N(Cc2ccc(Cl)cc2)Cc2ccc(C(=O)O)cc2)cc1Cl	20.8	-6.3	-0.7	73.9*	-20.8
COc1ccc(NC(=O)c2sc3nc(C)cc(C)c3c2N)cc1	3.4	104.5*	12.2	11.4	-3.4
N#C/C(=C/c1ccc(N2CCOCC2)o1)c1ccc(Cl)cc1	85.4*	105.9*	-14.5	38.7	-85.4
O=C(/C=C/c1ccc(-c2ccccc2)o1)c1ccccc1	-21.9	34.6	·	72.1*	21.9
O=C1c2ccccc2C(=O)N1OCCOCCOCCBr	-1.3	-1.5	·	1.9	1.3
CN(C(=O)CCc1cn(C)c2ccccc12)c1ccc(Oc2cccnc2)cc1	·	·	-6.0	·	·
COCCNC(=O)C1(C)CCCN(Cc2cc3ccccc3o2)C1 (configuration not stated)	·	·	-1.8	·	·
CCN(CC)C(=O)c1cccc(-c2csc(C(O)c3ccc(F)c(OC)c3)n2)c1 (configuration not stated)	·	·	-0.3	·	·
Cc1ccc(C(=O)Nc2ccc3c(c2)CCC3)o1	23.8	74.1	·	63.2*	-23.8
CC(O)CNCc1ccccc1C(F)(F)F (configuration not stated)	·	-1.3	40.8*	-5.0	·
COc1cc(NC(=O)c2cc(Br)cc(C)c2OC)ccc1NC(=O)C(C)C	61.0	0.3	-2.5	-21.1	-61.0
CCN(c1ccccc1)S(=O)(=O)c1ccc(NC(=O)c2nc(S(C)(=O)=O)ncc2Cl)cc1	10.0	-98.8	·	14.4	-10.0
Cc1noc(C)c1-c1nc(CS(=O)(=O)c2ccc(Cl)cc2)no1	5.9	9.9	-1.6	6.5	-5.9
O=C(Nc1cccc(S(=O)(=O)NC2=NCCCCC2)c1)c1cc(-c2ccccc2)nc2ccccc12	76.7*	0.9	-1.8	16.8	-76.7
CSc1nc(Cl)c(Cc2ccc(OC(C)C)cc2)c(N(C)C)n1	28.5	-13.3	-1.0	58.5*	-28.5
c1ccc(-n2nnc(-c3nccs3)n2)cc1	-3.1	?	40.0*	31.2	3.1
COc1ccc(C(=O)COC(=O)c2cccc(-n3cnnn3)c2)c(OC)c1	51.7	92.1*	18.1	26.4	-51.7
Cc1cccc(C)c1-n1nnnc1C1c2ccccc2C(=O)N1CCCn1ccnc1 (configuration not stated)	·	·	1.5	·	·
COc1ccc(C(C#N)=Cc2ccc(N(C)CCC#N)cc2)cc1	·	·	31.0*	·	·
CCN(C(=O)c1cccc(S(=O)(=O)N2CCCCC2)c1)C1CCS(=O)(=O)C1 (configuration not stated)	-28.3	2.1	-3.6	57.5*	28.3
SMILES	SR-BI HDL uptake	MITF act	Wnt bcat act	HSF1 activator	SR-BI uptake up
Cc1cc(/C=N/NC(=O)COc2cccc3cccnc23)c(C)n1-c1ccc(O)cc1	-9.0	21.9	·	-12.2	9.0
CC(=O)Nc1ccc(S(=O)(=O)NCC2CCN(C(=O)C(=O)c3cccs3)CC2)cc1	·	·	-5.4	·	·
Cc1ccc(-c2cc(-c3nnc(SCC(=O)NCC(C)C)n3N)c3ccccc3n2)cc1	67.6	-2.5	·	15.3	-67.6
CCN(CC)CC(=O)Nc1ccc(-c2ccc(NC(=O)CN(CC)CC)c(OC)c2)cc1OC	50.2	-2.6	-2.9	-18.8	-50.2
Cc1ccc2[nH]c(=O)c(CN(CCc3ccccc3)C(c3nnnn3Cc3ccco3)C(C)C)cc2c1 (configuration not stated)	11.3	-5.6	35.9*	81.7*	-11.3
CCCCn1nnc(NC(=O)c2ccc(-c3cccc([N+](=O)[O-])c3)o2)n1	·	·	·	-7.7	·
O=C(/C=C/c1ccccc1Cl)Nc1cccc(S(=O)(=O)NC2=NCCCCC2)c1	·	25.2	15.4	41.3	·
O=C1CCC(NC(=O)Cc2ccccc2)C(=O)N1 (configuration not stated)	·	·	5.1	·	·
Cc1ccc2nc(-c3ccc(NC(=O)C4CCCO4)cc3)[nH]c2c1 (configuration not stated)	18.0	-4.0	·	-25.3	-18.0
CCN(CC)S(=O)(=O)c1cc([N+](=O)[O-])ccc1NNC(=O)Nc1ccc(F)cc1	24.1	·	·	2.7	-24.1
Nc1[nH]n(-c2ccccc2)c(=O)c1N=Nc1ccc2c(c1)OCO2	·	77.1	58.2*	0.4	·
CC(C)NC(=O)CN(C(=O)CCC(=O)Nc1nccs1)c1ccc2c(c1)OCO2	-4.1	5.9	1.1	65.7*	4.1
COc1ccc(-c2cc(C(=O)Nc3ccc(C)c(N)c3)c3ccccc3n2)cc1	63.4	52.7	1.7	74.1*	-63.4
COC(=O)CCC[C@H](C)[C@@H](NS(=O)(=O)c1ccc(C)cc1)C(C)(C)C	·	·	1.4	·	·
OCCNCc1c(OCc2ccc(Cl)cc2)ccc2ccccc12	-3.0	8.8	3.3	62.2*	3.0
CC(C)CC(=O)c1c(O)cc(O)c2c1OC1=C(C(=O)C(C)(C)C(=O)C1(C)C)C2CC(C)C (configuration not stated)	·	·	-10.3	·	·
COc1ccc(C(=O)Cn2c(C)nc([N+](=O)[O-])c2Br)cc1	-50.1	-4.4	-2.6	172.2*	50.1
CCOC(=O)C(=O)N(C)c1c(CC)nc2c(OCc3ccc(OC(F)F)cc3)cccn12	·	·	-2.9	·	·
CN=C1SC(CC(=O)Nc2ccccc2F)C(=O)N1/N=C/c1ccc(O)c(OC)c1 (configuration not stated)	74.3*	11.7	-0.3	40.0	-74.3
C=C1CCC[C@]2(C)C[C@H]3OC(=O)C(CNCCN(CC)CC)[C@H]3CC12 (some centres not stated)	-7.4	1.8	0.7	61.0*	7.4
COc1ccc(-c2nnn(Cc3ccccc3F)n2)cc1	-13.3	108.3*	·	35.0	13.3
S=C(c1ccc(-c2cccc(Cl)c2)o1)N1CCOCC1	48.6	139.3*	-2.6	49.0	-48.6
CCCOC(=O)c1ccc(NC(=O)c2ccoc2C)cc1	38.2	78.1	·	56.2*	-38.2
CCN(C(=O)c1cn(C)c(=O)c2cc(OC)c(OC)cc12)c1cc(OC)ccc1OC	-66.5	-2.7	·	6.7	66.5*
O=C(Cc1c[nH]c2ccccc12)Nc1ccc(Nc2cccnc2)c(Br)c1	·	·	-3.7	·	·
O=C(Nc1ccccc1C(=O)Nc1ccccc1)c1ccccc1F	26.6	12.8	0.0	41.2	-26.6
Cc1cc(=O)oc2cc(OCC(=O)N3CCN(C(=O)C4COc5ccccc5O4)CC3)ccc12 (configuration not stated)	87.8*	3.8	-0.5	4.0	-87.8
O=S(=O)(c1c(F)cccc1F)N1CCCC2CCCCC21 (configuration not stated)	9.2	-5.2	0.3	·	-9.2
